Screens from PubChem BioAssay.
Hits are enriched below; roughly 3.1% of the tested compounds scored in any of these assays.
ADAM17 inh: ADAM17 inhibitors, primary screen, biochemical, QFRET. recombinant ADAM17, EDANS/DABCYL FRET peptide cleavage. AID 720648, 2013. Disintegrin and metalloproteinase domain-containing protein 17 (Homo sapiens), P78536. inhibition, % at 6.95 µM. 370,000 tested, 0.83% active;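 active = inhibition above the mean of compounds lying between control limits plus 3 SD, set per campaign, cut at about 8.5% in these data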
MPTP inh: mitochondrial permeability transition pore inhibitors, primary screen, biochemical, isolated mouse mitochondria, absorbance; Ca2+ swelling absorbance, 30 min; inhibition, % at 10 µM; 360,000 tested, 1.4% active;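 active = inhibition of 50% or more, scaled per plate between neutral and stimulator controls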
V-ATPase pH: regulators of yeast V-ATPase proton pumping, primary screen, pHLuorin cytosolic pH fluorescence; 350,000 tested, 0.37% active; AID 504577, 2011; response, % at 10 µM; S. cerevisiae; in the data active = response mostly above about 7.3%, no sharp cut-off; inactive = mostly below about 5.4%; also: actives read high
aDG glyco up: activators of alpha-DG glycosylation, primary screen, uHTS, Pro5-aDG cells, AlphaScreen; alpha-DG glycosylation AlphaScreen (IIH6); 0% Pro5, 100% B10-LARGE cell signal; activation, % at 10 µM; 360,000 tested, 0.22% active;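 active = activation of at least 8% versus controls, or a plate z-score of at least 8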;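 also: Pro5 are CHO cells carrying HIG-tagged alpha-DG that lacks glycosylation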
ADAM10 inh: human ADAM10 inhibitors, primary screen, biochemical, QFRET, HTS; recombinant ADAM10, EDANS/DABCYL FRET peptide cleavage, 3 h; inhibition, % at 7 µM; 370,000 tested, 0.62% active; AID 720582, 2013;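 active = inhibition above a per-campaign cutoff equal to the mean of compounds falling between control-based bounds plus 3 SD, cut at about 20% in these data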
Target sequence (O14672 214-748 limits assumed): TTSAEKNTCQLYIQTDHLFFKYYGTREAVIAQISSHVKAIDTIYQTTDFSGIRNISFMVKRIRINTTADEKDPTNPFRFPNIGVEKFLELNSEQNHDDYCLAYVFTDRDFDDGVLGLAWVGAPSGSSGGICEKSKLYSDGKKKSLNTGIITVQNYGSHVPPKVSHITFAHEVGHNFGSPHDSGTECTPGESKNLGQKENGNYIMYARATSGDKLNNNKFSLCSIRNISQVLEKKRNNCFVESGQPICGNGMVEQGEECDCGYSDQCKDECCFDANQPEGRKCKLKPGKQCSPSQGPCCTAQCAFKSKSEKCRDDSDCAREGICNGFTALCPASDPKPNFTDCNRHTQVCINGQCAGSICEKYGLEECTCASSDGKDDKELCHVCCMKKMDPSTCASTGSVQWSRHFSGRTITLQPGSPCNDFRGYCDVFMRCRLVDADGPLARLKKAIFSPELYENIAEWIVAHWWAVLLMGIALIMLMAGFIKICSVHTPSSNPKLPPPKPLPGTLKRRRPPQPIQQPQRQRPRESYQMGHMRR
Lipid droplet: inhibitors of hepatocyte lipid droplet formation, primary screen, imaging, high-throughput imaging, BODIPY stain; AML12 mouse hepatocytes, oleate lipid droplets; inhibition, % at 6.5 µM; 240,000 tested, 0.4% active;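 active = lipid droplet intensity inhibited by at least 50%, with more than 500 cells counted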
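Test system: AML12 hepatocytes (mouse); reagent: oleate loading, 100 µM; dosing: one dose, 6.5 µM compound; incubation: overnight exposure; signal: fluorescence imaging, 20x objective, two fields per well; read-out basis: % inhibition of corrected integrated BODIPY droplet signal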
ADAM10 counter: ADAM10 inhibitors, counter-screen for ADAM17 exosite inhibitor project, biochemical, FRET, human ADAM10; recombinant ADAM10, EDANS/DABCYL FRET peptide cleavage, 3 h; 2,900 tested, 47% active; shares compounds with ADAM17 inh; inhibition, % at 6.95 µM; AID 743256, 2014;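 active = mean inhibition over the triplicate runs exceeds the activity threshold set in the earlier primary screen, cut at about 20% in these data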
ADAM17 confirm: ADAM17 inhibitors, hit retest, confirmation, biochemical, QFRET peptide cleavage; recombinant ADAM17, EDANS/DABCYL QFRET peptide cleavage; AID 743257, 2014; 2,900 tested, 65% active; shares compounds with ADAM17 inh; inhibition, % at 6.95 µM;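 active = mean inhibition across replicates above the hit cutoff set in the primary screen, cut at about 8.5% in these data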
Hits are given with their value.

Screening Oc1ccc(C[C@H]2CNC(=S)N2CC2CCCN2C[C@H](Cc2ccccc2)N2C[C@H](Cc3ccc(O)cc3)N(CCc3ccccc3)C2=S)cc1 (stereo partly specified) returned ADAM17 inh 10, MPTP inh inactive, V-ATPase pH inactive, aDG glyco up inactive, ADAM10 inh inactive, ADAM10 counter 44 and ADAM17 confirm 22.
Cc1cccc(NC(=O)NCCCN2CCN(c3ccc(F)cc3)CC2)c1 was read as ADAM17 inh inactive and ADAM10 inh inactive.
For CCCN1C(=O)/C(=C/c2ccc(N3CCCC3)c(C)c2)NC1=S the results were ADAM17 inh inactive, MPTP inh inactive, V-ATPase pH inactive, aDG glyco up inactive and ADAM10 inh inactive.
For CC(C)N1CCC1(C)C(=O)Nc1ccccc1OC(F)F (stereo unspecified) the results were ADAM17 inh 9.9, MPTP inh inactive, aDG glyco up inactive, ADAM10 inh inactive, ADAM10 counter inactive and ADAM17 confirm inactive.
Screening Cc1ccc(CNC(=O)c2ccc(N3CCC4(CC3)CC(c3ccccc3)=NO4)c([N+](=O)[O-])c2)cc1 returned ADAM17 inh inactive, MPTP inh inactive, V-ATPase pH inactive, aDG glyco up inactive, ADAM10 inh inactive and Lipid droplet inactive.
For CC(C)c1ccc(S(=O)(=O)N2CCN(C(=S)NCc3ccco3)CC2)cc1 the results were ADAM17 inh 9.5, MPTP inh inactive, V-ATPase pH inactive, aDG glyco up inactive, ADAM10 inh inactive, Lipid droplet inactive, ADAM10 counter 28 and ADAM17 confirm 17.
`CCO[C@H]1OC(C(=O)Nc2ccccc2)=C[C@@H](c2csc3ccccc23)[C@@H]1CCCO` gave ADAM17 inh 10, MPTP inh inactive, V-ATPase pH inactive, aDG glyco up inactive, ADAM10 inh inactive, Lipid droplet inactive, ADAM10 counter inactive and ADAM17 confirm 12.
Screening COc1ccc(OC)c(-c2csc(NC(=O)Cc3ccc(F)cc3)n2)c1 returned ADAM17 inh 8.6, MPTP inh inactive, V-ATPase pH inactive, aDG glyco up inactive, ADAM10 inh inactive, Lipid droplet inactive, ADAM10 counter 31.9 and ADAM17 confirm 15.7.
Screening Cc1cnc(C(=O)N(c2ccc(N3CCOCC3)cc2)C2C(=O)Nc3ccccc3N=C2c2ccc3c(c2)OCO3)cn1 (stereo unspecified) returned ADAM17 inh 11, MPTP inh inactive, aDG glyco up inactive, ADAM10 inh inactive, ADAM10 counter inactive and ADAM17 confirm 9.8.
`CCOC(=O)CC[C@@H]1CC[C@]2(CCCN(C(=O)c3ccno3)C2)O1` gave ADAM17 inh inactive and ADAM10 inh inactive.
Screening CNC(=S)N1N=C(c2ccc(Br)cc2)CC1c1ccc(Br)cc1 (stereo unspecified) returned ADAM17 inh 11.5, MPTP inh inactive, V-ATPase pH inactive, aDG glyco up inactive, ADAM10 inh inactive, Lipid droplet inactive, ADAM10 counter 27.4 and ADAM17 confirm 17.3.
Cc1ccc(NC(=O)CNC(=O)CC23CC4CC(CC(C4)C2)C3)c(O)c1 was read as ADAM17 inh 16, MPTP inh inactive, V-ATPase pH inactive, aDG glyco up inactive, ADAM10 inh inactive, ADAM10 counter inactive and ADAM17 confirm inactive.
C#CCNC(=O)C[C@H]1C(=O)N(CCCOC)C2=CCCC[C@@]21C(=O)OCC was read as ADAM17 inh inactive and ADAM10 inh inactive.
